In ChEMBL document CHEMBL2057156, “Synthesis and biological evaluation of the first dual tyrosyl-DNA phosphodiesterase I (Tdp1)-topoisomerase I (Top1) inhibitors” (J Med Chem, 2012):
The source made the active and inactive calls. No cut-off for these calls is given here.

Tests used:
[1] = target: T1, DNA topoisomerase 1 (Homo sapiens) (UniProt P11387); experiment: Inhibition of human recombinant Top1-mediated DNA cleavage by polyacrylamide gel electrophoresis relative to camptothecin; design: concentration or dose not given beside the values
T1 sequence (whole entry): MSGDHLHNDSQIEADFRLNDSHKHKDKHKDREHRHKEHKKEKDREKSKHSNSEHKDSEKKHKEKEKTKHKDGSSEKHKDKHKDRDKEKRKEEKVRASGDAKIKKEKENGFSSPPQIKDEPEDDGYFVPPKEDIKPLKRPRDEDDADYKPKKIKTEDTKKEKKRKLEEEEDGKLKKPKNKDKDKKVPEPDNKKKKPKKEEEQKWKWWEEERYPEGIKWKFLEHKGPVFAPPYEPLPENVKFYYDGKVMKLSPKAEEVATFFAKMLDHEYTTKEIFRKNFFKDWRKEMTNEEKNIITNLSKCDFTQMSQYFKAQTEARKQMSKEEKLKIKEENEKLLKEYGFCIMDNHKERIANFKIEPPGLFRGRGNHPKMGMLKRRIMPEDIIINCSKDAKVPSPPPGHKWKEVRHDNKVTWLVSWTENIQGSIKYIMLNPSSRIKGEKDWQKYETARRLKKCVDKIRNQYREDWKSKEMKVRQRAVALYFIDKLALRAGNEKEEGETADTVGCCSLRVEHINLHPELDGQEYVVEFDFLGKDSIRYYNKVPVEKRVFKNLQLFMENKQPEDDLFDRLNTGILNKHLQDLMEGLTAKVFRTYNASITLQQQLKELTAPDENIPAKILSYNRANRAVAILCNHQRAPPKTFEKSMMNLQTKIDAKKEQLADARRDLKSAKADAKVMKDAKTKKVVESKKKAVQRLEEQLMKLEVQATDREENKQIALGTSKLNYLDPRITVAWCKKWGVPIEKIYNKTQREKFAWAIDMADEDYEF
In short: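 Baculovirus-purified human recombinant Top1 was incubated for 20 min at 25 °C, with compounds at various concentrations, with about 2 nM of a 117-bp oligonucleotide 3′-end-labeled with [α-³²P]dGTP. Reactions were stopped with 0.5% SDS and run on 20% denaturing PAGE. Cleavage bands were phosphorimaged and graded semiquantitatively against 1 μM camptothecin.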

[2] = target: T2, Tyrosyl-DNA phosphodiesterase 1 (Homo sapiens, UniProt Q9NUW8); experiment: Inhibition of human recombinant Tdp1 using 5'-[32P]-labeled single-stranded DNA oligonucleotide containing 3'-phosphotyrosine as substrate assessed as prevention of generation of oligonucleotide with free 3'-phosphate after 15 mins by PAGE analysis
[3] = target: T2, Tyrosyl-DNA phosphodiesterase 1; experiment: Inhibition of human Tdp1 in Tdp1-deficient chicken DT40 whole cell extract using 5'-[32P]-labeled single-stranded DNA oligonucleotide containing 3'-phosphotyrosine as substrate after 15 mins by PAGE analysis

T2 sequence (Q9NUW8 whole entry): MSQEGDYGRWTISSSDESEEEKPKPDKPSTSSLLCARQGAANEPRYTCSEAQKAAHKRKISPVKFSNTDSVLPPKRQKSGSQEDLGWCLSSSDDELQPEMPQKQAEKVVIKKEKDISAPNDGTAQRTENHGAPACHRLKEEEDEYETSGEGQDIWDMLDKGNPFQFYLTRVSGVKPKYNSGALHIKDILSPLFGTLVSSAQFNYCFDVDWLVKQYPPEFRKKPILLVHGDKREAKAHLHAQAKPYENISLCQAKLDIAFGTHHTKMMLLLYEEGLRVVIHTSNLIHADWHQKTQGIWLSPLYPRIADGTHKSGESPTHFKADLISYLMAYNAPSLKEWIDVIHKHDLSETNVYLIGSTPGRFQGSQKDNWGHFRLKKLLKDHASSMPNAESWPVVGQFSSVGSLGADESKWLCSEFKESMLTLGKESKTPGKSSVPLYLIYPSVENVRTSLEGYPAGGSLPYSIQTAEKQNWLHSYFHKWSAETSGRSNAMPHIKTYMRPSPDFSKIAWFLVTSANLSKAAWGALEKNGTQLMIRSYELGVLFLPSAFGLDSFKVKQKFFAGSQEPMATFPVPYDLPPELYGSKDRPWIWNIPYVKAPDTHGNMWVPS

| inhibition ([1]; concentration not given here) | IC50 [2] | inhibition [2] | IC50 [3] | inhibition [1] | Compound |
| --- | --- | --- | --- | --- | --- |
| – | > 111 µM | – | – | inactive | Cc1ccc(S(=O)(=O)NCCCCCCCn2c3c(c4ccccc4c2=O)C(=O)c2ccccc2-3)cc1 |
| – | > 111 µM | – | – | – | Cc1ccc(S(=O)(=O)OCCCn2c3c(c4ccccc4c2=O)C(=O)c2ccccc2-3)cc1 |
| – | > 111 µM | – | – | inactive | Cc1ccc(S(=O)(=O)NCCCCCCCCn2c3c(c4ccccc4c2=O)C(=O)c2ccccc2-3)cc1 |
| – | > 111 µM | – | – | inactive | Cc1ccc(S(=O)(=O)NCCCCCCCCCn2c3c(c4ccccc4c2=O)C(=O)c2ccccc2-3)cc1 |
| – | > 111 µM | – | – | inactive | Cc1ccc(S(=O)(=O)NCCn2c3c(c4ccccc4c2=O)C(=O)c2ccccc2-3)cc1 |
| – | > 111 µM | – | – | inactive | Cc1ccc(S(=O)(=O)NCCCCCCCCCCCCn2c3c(c4ccccc4c2=O)C(=O)c2ccccc2-3)cc1 |
| – | > 111 µM | – | – | inactive | Cc1ccc(S(=O)(=O)NCCCCCn2c3c(c4ccccc4c2=O)C(=O)c2ccccc2-3)cc1 |
| – | > 111 µM | – | – | inactive | Cc1ccc(S(=O)(=O)NCCCCCCCCCCn2c3c(c4ccccc4c2=O)C(=O)c2ccccc2-3)cc1 |
| – | > 111 µM | – | – | – | Cc1ccc(S(=O)(=O)OCCCCCCn2c3c(c4ccccc4c2=O)C(=O)c2ccccc2-3)cc1 |
| – | > 111 µM | – | – | inactive | Cc1ccc(S(=O)(=O)NCCCCCCn2c3c(c4ccccc4c2=O)C(=O)c2ccccc2-3)cc1 |
| – | > 111 µM | – | – | inactive | O=C1c2ccccc2-c2c1c1ccccc1c(=O)n2CCCCCCCCCNS(=O)(=O)c1ccc(Br)cc1 |
| – | > 111 µM | – | – | – | Cc1ccc(S(=O)(=O)OCCCCn2c3c(c4ccccc4c2=O)C(=O)c2ccccc2-3)cc1 |
| – | > 111 µM | – | – | – | Cc1ccc(S(=O)(=O)OCCCCCn2c3c(c4ccccc4c2=O)C(=O)c2ccccc2-3)cc1 |
| – | > 111 µM | – | – | inactive | O=C1c2ccccc2-c2c1c1ccccc1c(=O)n2CCCCCNS(=O)(=O)c1ccc(Br)cc1 |
| – | > 111 µM | – | – | inactive | Cc1ccc(S(=O)(=O)NCCCCn2c3c(c4ccccc4c2=O)C(=O)c2ccccc2-3)cc1 |
| – | > 111 µM | – | – | inactive | Cc1ccc(S(=O)(=O)NCCCCCCCCCCCn2c3c(c4ccccc4c2=O)C(=O)c2ccccc2-3)cc1 |
| – | > 111 µM | – | – | inactive | Cc1ccc(S(=O)(=O)NCCCn2c3c(c4ccccc4c2=O)C(=O)c2ccccc2-3)cc1 |
| – | > 111 µM | – | – | – | Cc1ccc(S(=O)(=O)OCCCCCCCn2c3c(c4ccccc4c2=O)C(=O)c2ccccc2-3)cc1 |
| – | > 111 µM | – | – | inactive | O=C1c2ccccc2-c2c1c1ccccc1c(=O)n2CCCCCCNS(=O)(=O)c1ccc(Br)cc1 |
| – | > 111 µM | – | – | inactive | O=C1c2ccccc2-c2c1c1ccccc1c(=O)n2CCCCCCCNS(=O)(=O)c1ccc(Br)cc1 |
| – | > 111 µM | – | – | inactive | O=C1c2ccccc2-c2c1c1ccccc1c(=O)n2CCCCCCCCNS(=O)(=O)c1ccc(Br)cc1 |
| – | > 111 µM | – | – | inactive | O=C1c2ccccc2-c2c1c1ccccc1c(=O)n2CCCCNS(=O)(=O)c1ccc(Br)cc1 |

More lines, now with the values behind:

| Compound | inhibition ([1]; concentration not given here) | IC50 [2] | inhibition [2] | IC50 [3] | inhibition [1] |
| --- | --- | --- | --- | --- | --- |
| NCCCCCCCCCn1c2c(c3ccccc3c1=O)C(=O)c1ccccc1-2 | 0% | 47 µM | Dose-dependent effect | 48 µM | – |
| NCCCCCCCn1c2c(c3ccccc3c1=O)C(=O)c1ccccc1-2 | 0% | 28.8 µM | – | 31 µM | – |
| NCCCCCCCCn1c2c(c3ccccc3c1=O)C(=O)c1ccccc1-2 | 20% | 48 µM | – | 49 µM | – |
| CS(=O)(=O)NCCCn1c2c(c3ccccc3c1=O)C(=O)c1ccccc1-2 | – | > 111 µM | – | – | inactive |
| CS(=O)(=O)NCCCCCCCCCCn1c2c(c3ccccc3c1=O)C(=O)c1ccccc1-2 | – | > 111 µM | – | – | inactive |
| O=C1c2ccccc2-c2c1c1ccccc1c(=O)n2CCCCCCCCCCCNS(=O)(=O)c1ccc(Br)cc1 | – | > 111 µM | – | – | inactive |
| O=C1c2ccccc2-c2c1c1ccccc1c(=O)n2CCCCCCCCCNS(=O)(=O)c1ccccc1 | – | > 111 µM | – | – | inactive |
| O=C1c2ccccc2-c2c1c1ccccc1c(=O)n2CCO | – | > 111 µM | – | – | – |
| O=C1c2ccccc2-c2c1c1ccccc1c(=O)n2CCCCCCCCCCCCn1c2c(c3ccccc3c1=O)C(=O)c1ccccc1-2 | – | > 111 µM | – | – | – |
| O=C1c2ccccc2-c2c1c1ccccc1c(=O)n2CCCCCCCCCCNS(=O)(=O)c1ccc(Br)cc1 | – | > 111 µM | – | – | inactive |
| O=C1c2ccccc2-c2c1c1ccccc1c(=O)n2CCCCCCCCCCNS(=O)(=O)c1ccccc1 | – | > 111 µM | – | – | inactive |
| O=C1c2ccccc2-c2c1c1ccccc1c(=O)n2CCCCCO | – | > 111 µM | – | – | – |
| O=C1c2ccccc2-c2c1c1ccccc1c(=O)n2CCCO | – | > 111 µM | – | – | – |
| CS(=O)(=O)NCCCCCCCCCCCCn1c2c(c3ccccc3c1=O)C(=O)c1ccccc1-2 | – | > 111 µM | – | – | inactive |
| O=C1c2ccccc2-c2c1c1ccccc1c(=O)n2CCCCCNS(=O)(=O)c1ccccc1 | – | > 111 µM | – | – | inactive |
| O=C1c2ccccc2-c2c1c1ccccc1c(=O)n2CCCNS(=O)(=O)c1ccc(Br)cc1 | – | > 111 µM | – | – | inactive |
| CS(=O)(=O)NCCCCCCCCn1c2c(c3ccccc3c1=O)C(=O)c1ccccc1-2 | – | > 111 µM | – | – | inactive |
| O=C1c2ccccc2-c2c1c1ccccc1c(=O)n2CCCCCCCCCCn1c2c(c3ccccc3c1=O)C(=O)c1ccccc1-2 | – | > 111 µM | – | – | – |
| CS(=O)(=O)NCCCCCn1c2c(c3ccccc3c1=O)C(=O)c1ccccc1-2 | – | > 111 µM | – | – | inactive |
| O=C1c2ccccc2-c2c1c1ccccc1c(=O)n2CCNS(=O)(=O)c1ccccc1 | – | > 111 µM | – | – | inactive |

| Compound | inhibition ([1]; concentration not given here) | IC50 [2] | inhibition [2] | IC50 [3] | inhibition [1] |
| --- | --- | --- | --- | --- | --- |
| O=C1c2ccccc2-c2c1c1ccccc1c(=O)n2CCCCCCCCCCCCNS(=O)(=O)c1ccccc1 | – | > 111 µM | – | – | inactive |
| O=C1c2ccccc2-c2c1c1ccccc1c(=O)n2CCCCCCCCCCCNS(=O)(=O)c1ccccc1 | – | > 111 µM | – | – | inactive |
| NCCCCn1c2c(c3ccccc3c1=O)C(=O)c1ccccc1-2 | 75% | – | – | 23.4 µM | – |
| O=C1c2ccccc2-c2c1c1ccccc1c(=O)n2CCCCCCCCCCCCNS(=O)(=O)c1ccc(Br)cc1 | – | > 111 µM | – | – | inactive |
| O=C1c2ccccc2-c2c1c1ccccc1c(=O)n2CCNS(=O)(=O)c1ccc(Br)cc1 | – | > 111 µM | – | – | inactive |
| CS(=O)(=O)NCCCCn1c2c(c3ccccc3c1=O)C(=O)c1ccccc1-2 | – | > 111 µM | – | – | inactive |
| O=C1c2ccccc2-c2c1c1ccccc1c(=O)n2CCCCCCCNS(=O)(=O)c1ccccc1 | – | > 111 µM | – | – | inactive |
| CS(=O)(=O)NCCCCCCCCCn1c2c(c3ccccc3c1=O)C(=O)c1ccccc1-2 | – | > 111 µM | – | – | inactive |
| O=C1c2ccccc2-c2c1c1ccccc1c(=O)n2CCCNCCCNCCCn1c2c(c3ccccc3c1=O)C(=O)c1ccccc1-2 | 100% | 1.52 µM | – | – | – |
| CS(=O)(=O)NCCn1c2c(c3ccccc3c1=O)C(=O)c1ccccc1-2 | – | > 111 µM | – | – | inactive |
| O=C1c2ccccc2-c2c1c1ccccc1c(=O)n2CCCCCCCCNS(=O)(=O)c1ccccc1 | – | > 111 µM | – | – | inactive |
| CS(=O)(=O)NCCCCCCCn1c2c(c3ccccc3c1=O)C(=O)c1ccccc1-2 | – | > 111 µM | – | – | inactive |
| O=C1c2ccccc2-c2c1c1ccccc1c(=O)n2CCCCCCCCCCCn1c2c(c3ccccc3c1=O)C(=O)c1ccccc1-2 | – | > 111 µM | – | – | – |
| CS(=O)(=O)NCCCCCCCCCCCn1c2c(c3ccccc3c1=O)C(=O)c1ccccc1-2 | – | > 111 µM | – | – | inactive |
| O=C1c2ccccc2-c2c1c1ccccc1c(=O)n2CCCNS(=O)(=O)c1ccccc1 | – | > 111 µM | – | – | inactive |
| O=C1c2ccccc2-c2c1c1ccccc1c(=O)n2CCCCNS(=O)(=O)c1ccccc1 | – | > 111 µM | – | – | inactive |
| CS(=O)(=O)NCCCCCCn1c2c(c3ccccc3c1=O)C(=O)c1ccccc1-2 | – | > 111 µM | – | – | inactive |
| O=C1c2ccccc2-c2c1c1ccccc1c(=O)n2CCCCCCNS(=O)(=O)c1ccccc1 | – | > 111 µM | – | – | inactive |
| O=C1c2ccccc2-c2c1c1ccccc1c(=O)n2CCCCO | – | > 111 µM | – | – | – |
